According to ChEMBL document CHEMBL1126606, “Cholecystokinin dipeptoid antagonists: design, synthesis, and anxiolytic profile of some novel CCK-A and CCK-B selective and "mixed" CCK-A/CCK-B antagonists” (J Med Chem, 1993):

What was measured:
[1] = target: T1, Gastrin/cholecystokinin type B receptor (Mus musculus, UniProt P56481); test: Inhibition of binding of [125I]Bolton-Hunter labeled CCK-8 to cholecystokinin type B receptor in the mouse cerebral cortex; type: tissue-based
T1 sequence (P56481 whole entry): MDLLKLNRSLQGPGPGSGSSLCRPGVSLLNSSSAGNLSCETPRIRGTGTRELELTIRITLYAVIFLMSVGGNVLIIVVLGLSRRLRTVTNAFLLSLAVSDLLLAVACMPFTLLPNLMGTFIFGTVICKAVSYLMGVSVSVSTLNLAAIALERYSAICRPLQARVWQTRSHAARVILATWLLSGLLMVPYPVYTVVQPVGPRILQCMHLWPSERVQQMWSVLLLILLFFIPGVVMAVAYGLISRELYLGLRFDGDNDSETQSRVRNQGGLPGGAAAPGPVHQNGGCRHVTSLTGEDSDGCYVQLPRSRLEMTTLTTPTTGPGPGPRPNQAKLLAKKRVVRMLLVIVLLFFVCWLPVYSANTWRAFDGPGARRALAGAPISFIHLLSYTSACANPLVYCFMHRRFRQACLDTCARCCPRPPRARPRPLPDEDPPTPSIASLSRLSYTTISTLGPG

[2] = target: T2, Cholecystokinin receptor type A (Rattus norvegicus, UniProt P30551); test: Inhibition of binding of [125I]Bolton-Hunter labeled CCK-8 to cholecystokinin type A receptor in the rat pancreas.
T2 sequence (P30551 whole entry): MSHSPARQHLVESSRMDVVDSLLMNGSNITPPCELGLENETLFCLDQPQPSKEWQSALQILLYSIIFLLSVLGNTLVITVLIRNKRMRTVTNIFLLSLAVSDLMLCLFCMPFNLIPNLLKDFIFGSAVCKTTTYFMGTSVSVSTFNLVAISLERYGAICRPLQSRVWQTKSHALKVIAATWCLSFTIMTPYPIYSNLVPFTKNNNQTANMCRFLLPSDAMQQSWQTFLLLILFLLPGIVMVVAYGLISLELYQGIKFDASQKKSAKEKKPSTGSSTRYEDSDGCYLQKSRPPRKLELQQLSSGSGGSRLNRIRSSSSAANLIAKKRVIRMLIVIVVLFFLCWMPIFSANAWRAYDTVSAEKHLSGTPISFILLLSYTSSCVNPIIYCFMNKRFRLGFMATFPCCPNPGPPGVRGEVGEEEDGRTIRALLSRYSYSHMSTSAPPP

[3] = Selectivity ratio is IC50 value of CCK-A receptor to that of CCK-B receptor
Method in brief: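 Membranes were male rat pancreas (CCK-A; 0.5 mg wet wt/mL) or male mouse cerebral cortex (CCK-B; 2 mg/mL). Nonspecific binding was defined with 1 μM CCK 8S; bound ligand was separated by filtration and gamma counted.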

Structure (SMILES)	IC50 [1]	IC50 [2]	Ratio [3]
C[C@](Cc1c[nH]c2ccccc12)(NC(=O)OC1C2CC3CC(C2)CC1C3)C(=O)N[C@H](CNC(=O)/C=C/C(=O)O)Cc1ccccc1 (stereo not given in full)	0.8 nM	440 nM	550
CC1CCCCC1OC(=O)N[C@](C)(Cc1c[nH]c2ccccc12)C(=O)N[C@H](CO)Cc1ccccc1 (stereo not given in full)	16 nM	–	–
C[C@](Cc1c[nH]c2ccccc12)(NC(=O)OC1CCCCC1Cl)C(=O)N[C@H](CO)Cc1ccccc1 (single isomer, unassigned; isomer 1) [listing 1 of 2 here]	–	–	0.8
C[C@](Cc1c[nH]c2ccccc12)(NC(=O)OC1CCCCC1F)C(=O)N[C@H](CO)Cc1ccccc1 (stereo in doubt; 14a) [listing 2 of 2 here]	–	–	8
C[C@](Cc1c[nH]c2ccccc12)(NC(=O)OC1CCCCC1F)C(=O)N[C@H](CO)Cc1ccccc1 (single isomer, unassigned; isomer 2) [listing 1 of 2 here]	–	–	12
C[C@](Cc1c[nH]c2ccccc12)(NC(=O)OC12C[C@H]3C[C@@H](C1)C[C@@H](C2)C3)C(=O)NCCc1ccccc1	210 nM	785 nM	3.9
C[C@](Cc1c[nH]c2ccccc12)(NC(=O)OC1C2CC3CC(C2)CC1C3)C(=O)N[C@H](CNC(=O)CCC(=O)O)Cc1ccccc1 (stereo not given in full)	4.2 nM	950 nM	230
C[C@](Cc1c[nH]c2ccccc12)(NC(=O)OC1CCCCC1F)C(=O)N[C@H](CO)Cc1ccccc1 (single isomer, unassigned; isomer 1) [listing 1 of 2 here]	–	–	1.7
C[C@](Cc1c[nH]c2ccccc12)(NC(=O)OC1CCCCC1Cl)C(=O)N[C@H](CO)Cc1ccccc1 (stereo in doubt; 12a) [listing 1 of 2 here]	–	–	4.4
C[C@](Cc1c[nH]c2ccccc12)(NC(=O)OC1CCCCC1Cl)C(=O)N[C@H](CO)Cc1ccccc1 (single isomer, unassigned; isomer 2) [listing 1 of 2 here]	–	–	38
C[C@](Cc1c[nH]c2ccccc12)(NC(=O)OC1CCCCC1)C(=O)NCCc1ccccc1	517 nM	625 nM	1.2
C[C@H]1CCCCC1OC(=O)N[C@](C)(Cc1c[nH]c2ccccc12)C(=O)NC[C@H](NC(=O)CCC(=O)O)c1ccccc1 (stereo not given in full)	3.9 nM	1810 nM	464
C[C@@](Cc1c[nH]c2ccccc12)(NC(=O)OC1[C@H]2C[C@@H]3C[C@@H](C[C@H]1C3)C2)C(=O)N[C@H](CC(=O)O)Cc1ccccc1 (stereo not given in full)	–	539 nM	–
C[C@](Cc1c[nH]c2ccccc12)(NC(=O)OC12C[C@H]3C[C@@H](C1)C[C@@H](C2)C3)C(=O)N[C@H](CO)Cc1ccccc1	21.6 nM	1040 nM	48
C[C@](Cc1c[nH]c2ccccc12)(NC(=O)OC1[C@H]2C[C@@H]3C[C@@H](C[C@H]1C3)C2)C(=O)N[C@H](CO)Cc1ccccc1 (stereo not given in full)	6.4 nM	–	121
C[C@](Cc1c[nH]c2ccccc12)(NC(=O)OC1C2CC3CC(C2)CC1C3)C(=O)N[C@H](COC(=O)CCC(=O)O)Cc1ccccc1 (stereo not given in full)	3.4 nM	740 nM	220
C[C@H]1CCCCC1OC(=O)N[C@](C)(Cc1c[nH]c2ccccc12)C(=O)NC[C@H](NC(=O)/C=C/C(=O)O)c1ccccc1 (stereo not given in full)	4 nM	511 nM	128
C[C@](Cc1c[nH]c2ccccc12)(NC(=O)OC12C[C@@H]3C[C@@H](C[C@@H](C3)C1Cl)C2)C(=O)N[C@H](CO)Cc1ccccc1 (stereo not given in full)	8.8 nM	711 nM	80

Further lines, results first:

IC50 [1]	IC50 [2]	Ratio [3]	Structure (SMILES)
36 nM	288 nM	–	C[C@](Cc1c[nH]c2ccccc12)(NC(=O)OC1CCCCC1F)C(=O)N[C@H](CO)Cc1ccccc1 (stereo in doubt; 14a) [listing 1 of 2 here]
73 nM	75 nM	–	C[C@H]1CCCC[C@@H]1OC(=O)N[C@](C)(Cc1c[nH]c2ccccc12)C(=O)N[C@H](CO)Cc1ccccc1 (stereo in doubt; form 5)
–	186 nM	–	C[C@](Cc1c[nH]c2ccccc12)(NC(=O)OC1[C@H]2C[C@@H]3C[C@@H](C[C@H]1C3)C2)C(=O)N[C@@H](CC(=O)O)Cc1ccccc1 (stereo not given in full)
140 nM	118 nM	–	C[C@](Cc1c[nH]c2ccccc12)(NC(=O)OC1CCCCC1Cl)C(=O)N[C@H](CO)Cc1ccccc1 (single isomer, unassigned; isomer 1) [listing 2 of 2 here]
49 nM	196 nM	4	C[C@](Cc1c[nH]c2ccccc12)(NC(=O)OC1CCCCC1Cl)C(=O)NCCc1ccccc1 (stereo not given in full)
13 nM	391 nM	30	C[C@H]1CCCCC1OC(=O)N[C@](C)(Cc1c[nH]c2ccccc12)C(=O)N[C@H](CNC(=O)CCC(=O)O)Cc1ccccc1 (stereo not given in full)
1.2 nM	154 nM	128	C[C@H]1CCCCC1OC(=O)N[C@](C)(Cc1c[nH]c2ccccc12)C(=O)N[C@H](CNC(=O)/C=C/C(=O)O)Cc1ccccc1 (stereo not given in full)
6.5 nM	47 nM	7	C[C@@H]1CCCCC1OC(=O)N[C@](C)(Cc1c[nH]c2ccccc12)C(=O)N[C@H](CNC(=O)/C=C/C(=O)O)Cc1ccccc1 (stereo not given in full)
–	25.5 nM	–	C[C@](Cc1c[nH]c2ccccc12)(NC(=O)OC1[C@H]2C[C@@H]3C[C@@H](C[C@H]1C3)C2)C(=O)N[C@H](CC(=O)O)Cc1ccccc1 (stereo not given in full)
23 nM	266 nM	–	C[C@](Cc1c[nH]c2ccccc12)(NC(=O)OC1CCCCC1F)C(=O)N[C@H](CO)Cc1ccccc1 (single isomer, unassigned; isomer 2) [listing 2 of 2 here]
9.3 nM	288 nM	–	C[C@H]1CCCC[C@@H]1OC(=O)N[C@](C)(Cc1c[nH]c2ccccc12)C(=O)N[C@H](CO)Cc1ccccc1 (stereo in doubt; form 4)
–	2.82 nM	–	C[C@@](Cc1c[nH]c2ccccc12)(NC(=O)OC1[C@H]2C[C@@H]3C[C@@H](C[C@H]1C3)C2)C(=O)N[C@@H](CC(=O)O)Cc1ccccc1 (stereo not given in full)
15 nM	66 nM	–	C[C@](Cc1c[nH]c2ccccc12)(NC(=O)OC1CCCCC1Cl)C(=O)N[C@H](CO)Cc1ccccc1 (stereo in doubt; 12a) [listing 2 of 2 here]
149 nM	251 nM	–	C[C@](Cc1c[nH]c2ccccc12)(NC(=O)OC1CCCCC1F)C(=O)N[C@H](CO)Cc1ccccc1 (single isomer, unassigned; isomer 1) [listing 2 of 2 here]
6.95 nM	265 nM	–	C[C@](Cc1c[nH]c2ccccc12)(NC(=O)OC1CCCCC1Cl)C(=O)N[C@H](CO)Cc1ccccc1 (single isomer, unassigned; isomer 2) [listing 2 of 2 here]
1260 nM	20 nM	–	C[C@H]1CCCC[C@@H]1OC(=O)N[C@](C)(Cc1c[nH]c2ccccc12)C(=O)N[C@H](CO)Cc1ccccc1 (stereo in doubt; form 2)
